Screens as filed in PubChem.
KCNK9 inh-1 = inhibitors of human KCNK9 two-pore domain potassium channel; Q9NPC2; HEK293 KCNK9, FluxOR thallium flux fluorescence; stronger effect = lower value; B-score at 10 µM; hit rate 1.2% among 310,000; AID 488922;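 active = ratio B-score over 3 SD below the library mean, with starting fluorescence within 5 SD of its mean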;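 note: negative B-score means less thallium flux so channel inhibition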
Kir21 block = blocks the mouse Kir2.1 inward-rectifier potassium channel. HEK293-Kir2.1, FluxOR thallium flux fluorescence; stronger effect = lower value. B-score at 10 µM. hit rate 0.85% among 310,000. AID 1672;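 active = fluorescence ratio B-score at or below minus 3 SD of library scores, with starting-brightness B-score within 2 SD, cut at about -4.2 in these data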;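 note: channel flux triggered by added potassium and thallium sulfate stimulus; B-score of peak minus minimum fluorescence over baseline after thallium stimulus; more negative B-score means stronger Kir2.1 block with less thallium influx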
Target sequence (P35561 whole entry, looked up): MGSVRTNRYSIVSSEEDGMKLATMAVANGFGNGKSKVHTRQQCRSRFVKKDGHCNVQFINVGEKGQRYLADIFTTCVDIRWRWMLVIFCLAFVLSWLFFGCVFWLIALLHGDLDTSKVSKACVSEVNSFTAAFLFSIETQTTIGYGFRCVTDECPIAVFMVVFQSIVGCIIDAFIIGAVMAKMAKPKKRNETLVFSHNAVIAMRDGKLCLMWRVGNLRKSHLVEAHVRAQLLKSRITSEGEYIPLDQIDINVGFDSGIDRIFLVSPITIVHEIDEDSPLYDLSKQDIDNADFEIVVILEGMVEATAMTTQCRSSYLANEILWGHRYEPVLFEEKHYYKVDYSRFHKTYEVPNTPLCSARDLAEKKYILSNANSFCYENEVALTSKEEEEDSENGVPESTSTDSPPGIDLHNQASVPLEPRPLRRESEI
hERG protect = shields human hERG channel from block by proarrhythmic agents | CHO-hERG, FluxOR thallium flux, dofetilide IC70 present | activation (rescue from dofetilide block), less the hit threshold, % at 10 µM | Q12809 | hit rate 0.51% among 310,000;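 active = activation above the mean of controls blocked by dofetilide plus 5 SD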;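 note: thallium influx through hERG after potassium depolarization seen as dye fluorescence rise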
KCNK3 block = human KCNK3 channel inhibition, primary screen; CHO-KCNK3 thallium flux, FluxOR fluorescence; stronger effect = lower value; O14649; hit rate 0.84% among 340,000; B-score at 10 µM;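 active = B-score under library mean minus 4 SD, starting fluorescence ratio at most library mean plus 5 SD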;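 note: more negative B-score means stronger inhibition of thallium flux through KCNK3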
KCNQ1 inh = blocks the human KCNQ1 potassium channel; P51787; hit rate 1.3% among 310,000; AID 2642; B-score at 10 µM; CHO-K1 KCNQ1, FluxOR thallium flux fluorescence; stronger effect = higher value;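 active = compounds whose thallium flux B-score, printed positive for inhibition, exceeds three library SD while starting fluorescence stays within three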;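 note: channel opened by potassium depolarization with thallium stimulus after 20 min compound exposure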
KCNQ1 act = potentiators or activators of human KCNQ1 potassium channel; CHO-K1 KCNQ1, thallium flux FluxOR fluorescence; stronger effect = higher value; hit rate 0.35% among 310,000; B-score at 10 µM; P51787; AID 2648;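 active = fluorescence ratio B-score, a plate-corrected score, at least three library SD, with initial intensity B-score within 5 SD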
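System: CHO-K1 cells stably expressing KCNQ1 / Medium: assay buffer for compound exposure, DMSO matched across wells / Reagent: thallium- and potassium-containing depolarizing buffer / Compound: one concentration, matched DMSO / Incubation: 20 min compound pretreatment at room temperature / Measured by: kinetic FluxOR fluorescence, 10 s baseline plus 110 s post-stimulus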
hERG ctr = counter-screen for Kir2.1 inhibitors: effect on human hERG. hERG-expressing cells, thallium flux. hit rate 20% among 320. inhibition, % at 10 µM. shares compounds with Kir21 block;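 note: host cells are CHO cells stably expressing hERG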
KCNK9 inh-2 = tests whether Kir2.1 inhibitors also affect human KCNK9 | shares compounds with Kir21 block | KCNK9-expressing cells, ion flux inhibition | inhibition, % at 10 µM | hit rate 5% among 320 | AID 2329
Kir2-1 patch inh = mouse Kir2.1 inward rectifier channel inhibition. Kir2.1 cells, automated patch-clamp current inhibition. AID 463252. shares compounds with Kir21 block. hit rate 71% among 320. inhibition, % at 25 µM
Of the large screens only hits and unclear results are named; the others gave an inactive call (follow-up assays come after a bar, where shown). An excerpt weighted towards active compounds, which were near 3.7% of everything screened. Unless noted, the rule behind the calls is not given here.

CN(C)CCN(Cc1ccccc1)C(=O)[C@H](Cc1ccccc1)N1C(=O)c2ccccc2C1=O	Kir21 block -6 | hERG ctr inactive | KCNK9 inh-2 inactive | Kir2-1 patch inh inactive
Cc1cc(Nc2ccccc2)nc(NCc2ccccc2)n1	Kir21 block -10.7
CCc1sc(C(=O)Nc2ccccc2N2CCOCC2)cc1C	none
CN(C)c1ccc(Nc2nc(N)c3ccccc3n2)cc1	Kir21 block -7.5 | hERG ctr inactive | KCNK9 inh-2 inactive | Kir2-1 patch inh 65%
CCOC(=O)c1ccc(NC(=O)NNS(=O)(=O)c2cc(OC)ccc2OC)cc1	none
COc1ccc(CN(C)CC2CCCN(CCc3ccc(F)cc3)C2)cc1OC (stereo unspecified)	Kir21 block -6.2 | hERG ctr inactive | KCNK9 inh-2 inactive | Kir2-1 patch inh 22%
NS(=O)(=O)OCc1ccc(C(F)(F)F)cc1	none
Cc1ccc(C[n+]2cccc(-c3ccccc3)c2)c(C)c1	Kir21 block -4.3
COc1ccc(S(=O)(=O)n2nc(OC(=O)c3ccccc3Br)cc2N)cc1	KCNK3 block -9.1
Cc1ccc(NC(=O)c2ncn(CCCN(C)CCc3ccccn3)n2)cc1C	none (no result: KCNK9 inh-1, Kir21 block, hERG protect, KCNQ1 inh, KCNQ1 act)
COc1ccc(Cl)cc1NC(=O)CCN1C(=O)C2C3C=CC(C4CC34)C2C1=O (stereo unspecified)	none
COc1cccc(CNC(=O)c2cc3c(cc2Cl)N2CCCCCC2=NS3(=O)=O)c1	none
O=C(c1ccccc1)c1ccc(C(=O)N2CCOCC2)cc1	none
OC1CCCN(Cc2ccc3ccc4cccc5ccc2c3c45)C1 (stereo unspecified)	Kir21 block -5.8 | hERG ctr 48% | KCNK9 inh-2 inactive | Kir2-1 patch inh inactive
C[C@H](CO)N1C[C@H](C)[C@@H](CN(C)S(C)(=O)=O)Oc2ccc(NC(=O)CCN3CCOCC3)cc2C1=O	none (no result: KCNK9 inh-1, Kir21 block, hERG protect, KCNQ1 inh, KCNQ1 act)
O=C(COC(=O)Cn1cc(C(F)(F)F)ccc1=O)Nc1ccc(Br)cc1F	none (no result: KCNK9 inh-1, Kir21 block, hERG protect, KCNQ1 inh, KCNQ1 act)
CN(C(=O)c1cccc(NC(=O)Cc2ccc(NC(=O)C3CCCN(C(=O)C4CC4)C3)cc2)c1)C1CCCCC1 (stereo unspecified)	none (no result: KCNK9 inh-1, Kir21 block, hERG protect, KCNQ1 inh, KCNQ1 act)
O=C1C(Cc2ccccc2)Nc2ncnc(N3CCc4ccccc4C3)c2N1Cc1ccccc1 (stereo unspecified)	none (no result: KCNK9 inh-1, Kir21 block, hERG protect, KCNQ1 inh, KCNQ1 act)
Cc1ccc(NC(=O)CSCC(=O)NCCc2ccccc2)cc1	none
COc1ccc(NCc2nc3ccccc3n2C)cc1	none
CCOC(=O)[C@H]1[C@H]2COc3ccc(C)cc3[C@@H]2N2C(=O)CN(CC3CCCO3)C(=O)[C@@]12C (stereo partly specified)	none (no result: KCNK9 inh-1, Kir21 block, hERG protect, KCNQ1 inh, KCNQ1 act)
O=C(CN(C(=O)c1cccc([N+](=O)[O-])c1)C1CCCCC1)Nc1ccc(Cl)c([N+](=O)[O-])c1	none
Cc1ccc(Cn2c(C3CCCN3c3nc(-c4cc(Cl)c(N)c(Cl)c4)cs3)nc3cc(C(=O)NCCCO)ccc32)cc1 (stereo unspecified)	none
Cc1ccc(-c2csc3nc[nH]c(=S)c23)cc1C	hERG protect 56, KCNQ1 act 24
N=c1n(CC(=O)c2cccc([N+](=O)[O-])c2)c2ccccc2n1Cc1ccccc1	none
CCOc1ccc2nc3cc(N=Nc4ccc(N)nc4N)ccc3c(N)c2c1	none (no result: KCNK9 inh-1, Kir21 block, hERG protect, KCNQ1 inh, KCNQ1 act)
CCN1CCN(c2ccc(S(=O)(=O)N3CCCCC3)cc2NC(=O)CC(NC(C)=O)c2ccccc2)CC1 (stereo unspecified)	none
CCN(CCNCC(O)COc1ccccc1C(C)C)c1cccc(C)c1 (stereo unspecified)	Kir21 block -6.4 | hERG ctr 61% | KCNK9 inh-2 inactive | Kir2-1 patch inh inactive
CCn1c(COc2ccc(C)cc2)nnc1SCC(=O)C(C)(C)C	none
Fc1ccc(-n2nnc(-c3cccnc3)n2)cc1	none
COc1ccc(OC)c(-c2csc(NC(=O)c3ccccc3F)n2)c1	none
COc1ccc2o/c(=N\O)c(C(=O)Nc3ccc(C)cc3)cc2c1	KCNQ1 inh 6
CCOC(=O)c1c(C)[nH]c(C(=O)N/N=C\c2ccccc2O)c1C	none
O=C(Nc1cccc(C(F)(F)F)c1)C12CC3CC(CC(C3)C1)C2	hERG protect 5.0
Cc1cccc(Cn2c(C(=O)OC(C)C)cc3c2ccn3C)c1	KCNQ1 inh 6
COc1cccc(C2=NN(C(=O)c3ccco3)C(O)(C(F)(F)F)C2)c1 (stereo unspecified)	none
Cc1ccc(Nc2nc(N3CCOCC3)c3ccccc3n2)cc1	none
CCOc1ccc(CCNC(=O)C2(c3ccccc3)CC2)cc1OCC	Kir21 block -4.52
c1ccc(Cn2c(SCc3nc4ccccc4s3)nnc2-c2ccco2)cc1	Kir21 block -7 | hERG ctr inactive | KCNK9 inh-2 inactive | Kir2-1 patch inh 13%
CC1(C(=O)Nc2cccc(C(F)(F)F)c2)CO1 (stereo unspecified)	none (no result: KCNK3 block)
CC1c2cc3c(cc2CCN1C(=O)c1ccc(C(F)(F)F)cc1)OCCCO3 (stereo unspecified)	KCNK9 inh-1 -6.91
O=C(NCC1CCCN1S(=O)(=O)c1cccs1)c1ccc(F)cc1 (stereo unspecified)	none
Cc1c(NC(=O)c2cccc(NC(=O)COc3ccc(C#N)cc3)c2)c(=O)n(-c2ccccc2)n1C	none (no result: KCNK9 inh-1, Kir21 block, hERG protect, KCNQ1 inh, KCNQ1 act)
CCN(CC)c1ccc(/C=C/c2nc3ccccc3s2)cc1	KCNQ1 inh 8 (no result: KCNK3 block)
O=C1NC(=O)c2cc3ccccc3cc21	none (no result: KCNK9 inh-1, Kir21 block, hERG protect, KCNQ1 inh, KCNQ1 act)
COc1ccc(NS(=O)(=O)c2cc(NC(=O)C(CC(C)C)NC(N)=O)ccc2N2CCOCC2)cc1 (stereo unspecified)	none (no result: KCNK9 inh-1, Kir21 block, hERG protect, KCNQ1 inh, KCNQ1 act)
CCOc1ccc(CCNC(=O)COC(=O)c2cccnc2SC)cc1OCC	none
CCn1c(COc2ccc(C)cc2)nnc1SCc1ccc(C#N)cc1	Kir21 block -7.9 | hERG ctr inactive | KCNK9 inh-2 inactive | Kir2-1 patch inh 7.3%
O=C(Nc1cccc(O)c1)C1CC(c2ccc(Cl)cc2)=NO1 (stereo unspecified)	none
OC(CNCc1ccco1)Cn1c2ccccc2c2ccccc21 (stereo unspecified)	Kir21 block -11 | hERG ctr 61% | KCNK9 inh-2 inactive | Kir2-1 patch inh 25%
